Structures are written as SMILES. A value given as a limit tells only on which side of the number the result lay.

The target of data set [1] is Human immunodeficiency virus type 1 reverse transcriptase (Human immunodeficiency virus 1) (UniProt Q72547). The data set is described as follows: Inhibition of recombinant HIV1 reverse transcriptase assessed as residual activity at 10 uM by […] incorporation assay relative to control. In outline:
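Recombinant HIV-1 RT, compound at 10 µM final (from DMSO). Incubated 10 min at 37 °C, then collected on DEAE filters and washed. Counted by phosphorimager; activity expressed relative to uninhibited RT.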

The nature of data set [2]: Selectivity index, ratio of CC50 for human TZM-b1 cells to EC50 for HIV1 NL4-3. It counts as toxicity, cell-based. Particulars: read-out: Ratio CC50/EC50. In outline: (§1)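 Viability by WST-1 absorbance at 570 nm relative to drug-free control. Divided by EC50 from the 48 h β-galactosidase infection assay with NL4-3 in the same cell type.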
Data set [3] concerns Human immunodeficiency virus 1. In words: Antiviral activity against wild type HIV1 NL4-3 in human TZM-b1 cells assessed as beta-galactosidase activity after 48 hrs. It counts as functional, organism-based. Particulars: Human immunodeficiency virus 1, NL4-3, TZM-b1, 48 h. In outline:
(§2)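 Cells plated at 5000/well, incubated 48 h, then medium replaced with compound (0.00128 to 4 µM). Infection 4 h later with cell-free NL4-3 virus equivalent to 100 ng p24. At 48 h postinfection cells lysed in PBS with 0.1% NP-40 and 5 mM MgCl2. β-Galactosidase read with chlorophenol red β-D-galactopyranoside. EC50 taken from dose-response curves.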

Data set [4] has as its system Human immunodeficiency virus 1. The data set is described as follows: Antiviral activity against HIV1 NL4-3 with K103N/L100I double mutant in human TZM-b1 cells assessed as beta-galactosidase activity after 48 hrs by single round replication assay. Particulars: Human immunodeficiency virus 1, NL4-3, TZM-b1, 48 h. It counts as functional, organism-based. In outline: (§3)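 TZM-bl cells (DMEM, 5% heat-inactivated FBS) plated at 5000 cells/well and grown 48 h. Medium replaced with compound at 0.00128–4 µM. After 4 h, cells infected with NL4-3-derived RT-mutant virus equal to 100 ng p24. Virus stocks came from HEK293 cells transfected with sequence-verified mutant clones. At 48 h, cells lysed in PBS/0.1% NP-40/5 mM MgCl2 and β-galactosidase read with CPRG. EC50 taken from dose-response curves.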

The test system of data set [5] is Human immunodeficiency virus 1. The data set is described as follows: Antiviral activity against HIV1 NL4-3 with K103N mutant in human TZM-b1 cells assessed as beta-galactosidase activity after 48 hrs by single round replication assay. Particulars: Human immunodeficiency virus 1, NL4-3, TZM-b1, 48 h. In kind it is functional, organism-based. In outline:
as §3

Data set [6] concerns Human immunodeficiency virus 1. The data set is described as follows: Antiviral activity against HIV1 NL4-3 with L100I/V108I double mutant in human TZM-b1 cells assessed as beta-galactosidase activity after 48 hrs by single round replication assay. It counts as functional, organism-based. Particulars: Human immunodeficiency virus 1, NL4-3, TZM-b1, 48 h. In outline:
as §3

The test system of data set [7] is Human immunodeficiency virus 1. The data set is described as follows: Antiviral activity against HIV1 NL4-3 with L100I mutant in human TZM-b1 cells assessed as beta-galactosidase activity after 48 hrs by single round replication assay. In kind it is functional, organism-based. Particulars: Human immunodeficiency virus 1, NL4-3, TZM-b1, 48 h. In outline:
as §3

For data set [8], the system named is Human immunodeficiency virus 1. The data set is described as follows: Antiviral activity against HIV1 NL4-3 in human TZM-b1 cells assessed as beta-galactosidase activity after 48 hrs by single round replication assay. Particulars: Human immunodeficiency virus 1, NL4-3, TZM-b1, 48 h.
In data set [9] the test system is Human immunodeficiency virus 1. In words: Antiviral activity against HIV1 NL4-3 with K103N/Y181C double mutant in human TZM-b1 cells assessed as beta-galactosidase activity after 48 hrs by single round replication assay. Particulars: Human immunodeficiency virus 1, NL4-3, TZM-b1, 48 h.
Data set [10] relates to Human immunodeficiency virus 1. In words: Antiviral activity against HIV1 NL4-3 with Y181C mutant in human TZM-b1 cells assessed as beta-galactosidase activity after 48 hrs by single round replication assay. It counts as functional, organism-based. Particulars: Human immunodeficiency virus 1, NL4-3, TZM-b1, 48 h. In outline: as §3
Data set [11] relates to Human immunodeficiency virus 1. The data set is described as follows: Antiviral activity against HIV1 NL4-3 with V108I mutant in human TZM-b1 cells assessed as beta-galactosidase activity after 48 hrs by single round replication assay. In kind it is functional, organism-based. Particulars: Human immunodeficiency virus 1, NL4-3, TZM-b1, 48 h. In outline: as §3
Data set [12] relates to Human immunodeficiency virus 1. In words: Antiviral activity against HIV1 NL4-3 with K103N/V108I double mutant in human TZM-b1 cells assessed as beta-galactosidase activity after 48 hrs by single round replication assay. Particulars: Human immunodeficiency virus 1, NL4-3, TZM-b1, 48 h.
Data set [13] concerns Human immunodeficiency virus 1. In words: Antiviral activity against HIV1 NL4-3 with K103N mutant in human MT4 cells assessed as inhibition of virus-induced cytopathicity after 5 days by multiple round replication assay. Particulars: Human immunodeficiency virus 1, NL4-3, MT4, 120 h. It counts as functional, organism-based. In outline: (§4)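 MT-4 human T-cells, cultured in RPMI 1640 with 10% heat-inactivated FBS at 37 °C, 5% CO2, infected with HIV-1 NL4-3-derived mutant strains, then exposed to a range of compound concentrations. After 5 days, viability of infected and mock-infected cells read by WST-1 tetrazolium cleavage.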
On the technique in general: Protection from cytopathic effect is a common read-out in antiviral testing.

Data set [14] deals with Human immunodeficiency virus 1. The data set is described as follows: Antiviral activity against HIV1 NL4-3 with double K103N/L100I mutant in human MT4 cells assessed as inhibition of virus-induced cytopathicity after 5 days by multiple round replication assay. Particulars: Human immunodeficiency virus 1, NL4-3, MT4, 120 h. In kind it is functional, organism-based. In outline: as §4

Data set [15] relates to Human immunodeficiency virus 1. The data set is described as follows: Antiviral activity against HIV1 NL4-3 with Y181C mutant in human MT4 cells assessed as inhibition of virus-induced cytopathicity after 5 days by multiple round replication assay. In kind it is functional, organism-based. Particulars: Human immunodeficiency virus 1, NL4-3, MT4, 120 h. In outline: as §4

For data set [16], the system named is Human immunodeficiency virus 1. The data set is described as follows: Antiviral activity against wild type HIV1 NL4-3 in human MT4 cells assessed as inhibition of virus-induced cytopathicity after 5 days by multiple round replication assay. It counts as functional, organism-based. Particulars: Human immunodeficiency virus 1, NL4-3, MT4, 120 h. In outline:
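MT-4 T cells in RPMI 1640 with 10% FBS were infected with NL4-3 (wild type or RT mutants) and exposed to a range of compound concentrations. After 5 days, viability of infected and mock-infected cells was read by WST-1 cleavage, giving EC50 against viral cytopathicity and CC50 together.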

In data set [17] the test system is Human immunodeficiency virus 1. In words: Antiviral activity against HIV1 NL4-3 with L100I mutant in human MT4 cells assessed as inhibition of virus-induced cytopathicity after 5 days by multiple round replication assay. It counts as functional, organism-based. Particulars: Human immunodeficiency virus 1, NL4-3, MT4, 120 h. In outline: as §4
The test system of data set [18] is Human immunodeficiency virus 1. In words: Antiviral activity against wild type HIV1 NL4-3 in human HeLaP4 cells assessed as beta-galactosidase activity after 48 hrs. It counts as functional, organism-based. Particulars: Human immunodeficiency virus 1, NL4-3, HeLaP4, 48 h. In outline: as §2
Data set [19] in a line: Selectivity index, ratio of CC50 for human HeLaP4 cells to EC50 for HIV1 NL4-3. In kind it is toxicity, cell-based. Particulars: read-out: Ratio CC50/EC50. In outline: as §1
The test system of data set [20] is Human immunodeficiency virus 1. In words: Antiviral activity against HIV1 NL4-3 with Y181C mutant in human HeLaP4 cells assessed as beta-galactosidase activity after 48 hrs by single round replication assay. In kind it is functional, organism-based. Particulars: Human immunodeficiency virus 1, NL4-3, HeLaP4, 48 h.

For orientation: EC50 means the concentration needed to bring the measured effect to its halfway point. With `CCOC(=O)c1c(OC2CCCCC2)c(CC)c(C)[nH]c1=O`, the Activity in data set [1] came to 44.7%. Also, the selectivity ratio in data set [2] is > 435. In addition, the EC50 in data set [3] came out at 230 nM.

With `CCc1c(C)[nH]c(=O)c(N(C)C)c1O[C@@H]1C[C@H](C)C[C@H](C)C1`, the EC50 in [4] was 2900 nM; in [5], 14 nM; in [3], < 1 nM; in data set [6], 1600 nM; in data set [7] it was 28 nM; in [8] it was > 10000 nM. In addition, the EC50 in data set [9] is 245 nM; in data set [10] it was 177 nM; in [11] it was 6 nM; in data set [12], > 10000 nM. Moreover, in data set [2], the selectivity ratio is > 66000.

In the case of `CCc1c(C)[nH]c(=O)c(C(C)C)c1O[C@@H]1C[C@H](C)C[C@H](C)C1`, the EC50 is 7 nM in data set [13]; 84 nM in data set [14]; 44 nM in [4]; 2 nM in [5]; 19 nM in data set [15]; < 1 nM in data set [3]. For the same compound, the EC50 in [6] came to 10 nM; in data set [7] it was 2 nM; in data set [8], 1100 nM; in [16], 2 nM; in data set [9] it was 642 nM; in data set [10], 6 nM. Also, the EC50 in data set [12] came to 105 nM; in data set [17], 6 nM. The selectivity ratio in data set [2] is > 82000.

For `O=C1Nc2ccc(Cl)cc2[C@@](C#CC2CC2)(C(F)(F)F)O1` [EFAVIRENZ], the EC50 in data set [13] was 320 nM; in [14], > 10000 nM; in data set [4], 3700 nM; in [5], 31 nM; in [15], 4 nM; in [3], < 1 nM. Moreover, the EC50 in [6] was 14 nM; in data set [7], 17 nM; in data set [8] it was 235 nM; in [9], 525 nM; in data set [12] it was 34 nM; in data set [17], 167 nM.

As for `CCOC(=O)c1c(O[C@@H]2C[C@H](C)C[C@H](C)C2)c(CC)c(C)[nH]c1=O`, the EC50 is 36 nM in data set [18]; > 10000 nM in [5]; 2200 nM in data set [7]; > 10000 nM in data set [8]; 5900 nM in data set [11]; 2000 nM in data set [20]. Also, the selectivity ratio in data set [19] stood at 1780.

With `CCOC(=O)c1c(OC2CCCCCC2)c(CC)c(C)[nH]c1=O`, in [1], the Activity came out at 34.6%. In data set [2], the selectivity ratio came out at 205. Besides, in data set [3], the EC50 was 390 nM.

Take `CCOC(=O)c1c(OC2CCCC2)c(CC)c(C)[nH]c1=O`: the Activity in [1] was 58.6%. The selectivity ratio in data set [2] was > 135. Moreover, in [3], the EC50 was 740 nM.

`CCOC(=O)c1c(OC2CCCCCCC2)c(CC)c(C)[nH]c1=O`: in [1], the Activity was 24%. In addition, the selectivity ratio in data set [2] came to 83. Also, in [3], the EC50 was determined as 700 nM.

For the compound `CCc1c(C)[nH]c(=O)c(CN=[N+]=[N-])c1O[C@@H]1C[C@H](C)C[C@H](C)C1`, the EC50 in [4] is 828 nM; in [5] it was 74 nM; in data set [3], < 1 nM; in [6], 107 nM; in [7], 34 nM; in [8], > 10000 nM. Also, the EC50 worked out at 689 nM in data set [9], 206 nM in data set [10], 11 nM in data set [11] and 4400 nM in data set [12]. Further, in [2], the selectivity ratio was > 54000.

With `CCc1c(C)[nH]c(=O)c(CC)c1O[C@@H]1C[C@H](C)C[C@H](C)C1`, the EC50 in data set [13] was 26 nM; in [14], 145 nM; in data set [4], 81 nM; in data set [5], 5 nM; in [15] it was 49 nM; in data set [3], < 1 nM. Besides, the EC50 is 115 nM in data set [6]; 6 nM in data set [7]; 5400 nM in [8]; 2 nM in data set [16]; 359 nM in [9]; 15 nM in data set [10]. For the same compound, the EC50 in [12] came out at 107 nM; in data set [17], 27 nM. In addition, the selectivity ratio in [2] was > 67000.
